Screens (PubChem)
bCat KO growth – beta-catenin-lacking colon tumor cell growth suppression; actives 1.5% (n = 140,000); HCT116 beta-catenin knockout viability, CellTiter-Glo, 60 h; active compounds read low; viability, % at 10 µM;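 active = viability at or under a set limit, the compound median less 4 SD, cut at about 6% in these data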;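 note: 0% = Hyamine 1622 control at 20 µM and 100% = untreated cell control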
H69AR inhibit – blocks growth of human H69AR lung tumor cells. H69AR lung tumor viability, ATP luminescence, 72 h; active compounds read low. viability, % at 10 µM. actives 6% (n = 85,000);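 active = viability at or below 40%; inactive = viability above 40%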;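 note: multidrug resistant small cell line overexpressing MRP-1 efflux transporter; 100% = mean luminescence of untreated control wells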
Fibroblast inh – blocks proliferation of human lung fibroblasts; LL 47 human lung fibroblast viability, ATP luminescence; active compounds read low; viability, % at 10 µM; actives 1.1% (n = 85,000);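 active = viability at or below 50% in the single dose screen; inactive = viability above 50%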;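 note: compound exposure lasted 72 h before the ATP readout; 100% = median luminescence of untreated cell-only wells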
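Test system: LL 47 human lung fibroblasts; Quantity: 1,150 cells/well; Buffer or medium: IMEM plus 15% FBS; Dosing: tenfold compound dosing solution, DMSO at 0.1%; Timing: overnight cell rest, 72 h compound treatment at 37 °C; Detection: ATP-based CellTiter-Glo luminescent readout; Read-out basis: viability percentage against median untreated-cell control; Controls: cell-only wells, no compound.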
PTEN del growth – suppresses growth of cells with PTEN deletion; HCT116 PTEN-null viability, CellTiter-Glo, 60 h; active compounds read low; viability, % at 10 µM; actives 1.2% (n = 140,000);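 active = viability at or below a set limit, 4 SD under the median of all tested compounds, cut at about 3.7% in these data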;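 note: PTEN knockout HCT116 line with beta catenin targeted HCT116 as companion control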
HUVEC inhibit – inhibitors of human endothelial cell proliferation | HUVEC proliferation, CellTiter-Glo luminescence, 72 h; active compounds read low | viability, % at 10 µM (by protocol) | actives 1.1% (n = 86,000) | AID 648;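 active = viability at or below 30%; inactive = viability above 30%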;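 note: 100% = median luminescence of DMSO-only cell control wells on each plate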
* marks the source's active call; other numbers are inactive results; x = no result shown. The entries come from a sample that favours hits as a whole.

SMILES	bCat KO growth	H69AR inhibit	Fibroblast inh	PTEN del growth	HUVEC inhibit
CC1(C)CCCN(C(=O)c2coc(=O)c(Br)c2)C1	90	7.0*	98	74	86
COc1ccccc1-n1cnc(N)c1C(=O)c1ccccc1	32	24*	73	27	68
CCOC(=O)c1sc(NC(=O)CCn2nnc3ccccc32)c(C(=O)OCC)c1C	x	36*	95	x	57
COc1ccc(C(=O)CSc2nnc(CN3CCCCC3)n2-c2ccc(Cl)cc2)cc1OC	80	x	x	72	x
Cn1c(C(=O)NC2CCCCC2)cc2c(=O)n(C)c3ccccc3c21	3.4*	11*	103	19	61
COc1ccc(CC(=O)Nc2cccc(-c3nnc(-c4cccc(C)c4)o3)c2)cc1OC	111	41	35*	105	3.2*
O=C(NC(NCc1cccnc1)C(Cl)(Cl)Cl)c1cccc2ccccc12 (stereo not drawn)	65	x	x	66	x
CCCCC(=O)Nc1ccc(C(=O)Nc2ccc(S(=O)(=O)Nc3nccc(C)n3)cc2)cc1	93	x	x	100	x
CCC(Sc1nc2n[nH]c(C)c2c(=N)n1-c1cccc(Cl)c1)C(=O)NCCOC (stereo not drawn)	59	x	x	51	x
Cc1cc(Cl)ccc1OCC(=O)NCCOc1nc(N2CCOCC2)nc(N2CCOCC2)n1	73	x	x	76	x
COC(=O)c1ccc(Cl)c(NS(=O)(=O)c2ccc3c(c2)OCCO3)c1	39	20*	82	34	61
COc1ccccc1N1CCN(CC(=O)Nc2cc(C)nn2-c2nc(C)cc(C)n2)CC1	x	19*	37*	x	38
O=C(Nc1ccc2c(c1)OCO2)NC1(C(F)(F)F)Oc2ccccc2O1	75	26*	93	87	80
CCC1CCc2c(sc3nc(SCC(=O)NCc4ccco4)n(-c4ccccc4)c(=O)c23)C1 (stereo not drawn)	81	3.0*	64	79	38
Cc1ccccc1Cn1nnc2c1C(=O)c1ccccc1C2=O	60	12*	32*	57	2.1*
COc1ccc2ccccc2c1/C=N\n1c(C)cc(C)c(C(N)=O)c1=O	113	x	x	102	x
COc1ccc(NS(=O)(=O)c2ccc(NC(=S)NC(=O)/C=C/c3ccccc3)cc2)nn1	88	x	x	88	x
O=C(CCCSc1nnnn1-c1cccc2ccccc12)c1ccc(F)cc1	93	x	x	86	x
COc1ccccc1NC(=O)CN1CCN(C2c3ccccc3-c3ccccc32)CC1	58	38*	78	40	66
COc1ccc(NS(=O)(=O)c2cc(NC(=O)c3cccc(OCc4c(C)noc4C)c3)ccc2OC)cc1	79	x	x	70	x
N#Cc1c(N)n(C2CCCCC2)c2nc3ccccc3nc12	87	35*	69	74	69
CCOc1cccc2cc(-c3csc(NC(=O)CCC(=O)N4CCC(C)CC4)n3)c(=O)oc12	73	18*	22*	79	28*
Cc1ccc(S(=O)(=O)c2c(N)n(CCC(C)C)c3nc4ccccc4nc23)cc1	8	92	95	2.6*	65
COc1ccccc1OC(=O)c1cc(Cl)nc2ccccc12	83	x	x	83	x
CC(C)c1ccc(/C=N/NC(=O)C(=O)NCCCN2CCOCC2)cc1	101	x	x	94	x
SMILES	bCat KO growth	H69AR inhibit	Fibroblast inh	PTEN del growth	HUVEC inhibit
CCOC(=O)Cc1csc(NC(=O)c2ccc3c(c2)OCO3)n1	93	88	105	99	104
CCOC(=O)c1c(NC(=O)COc2ncnc3sccc23)sc2c1CCC2	84	55	81	90	20*
NC1=NC2(CCCCC2)n2c(nc3ccccc32)N1	98	92	87	94	88
O=S(=O)(Nc1ccc2c(c1)OCCO2)c1cccc2cccnc12	70	89	96	70	98
CC(=O)[C@@]1(O)CC[C@H]2[C@@H]3CCC4=CC(=O)CC[C@]4(C)[C@H]3[C@@H](O)C[C@@]21C	88	92	94	97	97
Brc1cccc(-c2n[nH]c(-c3ccccc3)n2)c1	32	40*	94	28	61
CC(NC(=O)c1ccc(F)cc1)c1nc2ccccc2n1Cc1ccccc1F (stereo not drawn)	85	38*	93	79	88
CN(C)CCCN(C(=O)c1ccc2c(c1)CCCC2)c1nc2ccc(Cl)cc2s1	3.6*	x	x	2.7*	x
CCOC(=O)c1sc2nc(CN3CCN(c4cccc(C(F)(F)F)c4)CC3)[nH]c(=O)c2c1C	89	x	x	86	x
N#C/C(=C\c1ccc([N+](=O)[O-])o1)c1nc2ccccc2[nH]1	0.7*	x	x	0.6*	x
